# Measurements from ChEMBL document CHEMBL1156036, “A class of novel N-(3S-1,2,3,4-tetrahydroisoquinoline-3-carbonyl)-L-amino acid derivatives: their synthesis, anti-thrombotic activity evaluation, and 3D QSAR analysis” (Eur J Med Chem, 2009).
# Square brackets hold non-standard residues; d marks the D form. Peptide text beside a SMILES is read from it. Tic = O=C(O)[C@@H]1Cc2ccccc2CN1
# Tests used:
# Format in all cases: functional
# [1] = Antiplatelet aggregatory activity in pig […] assessed as inhibition of ADP-induced platelet aggregation; conditions: Sus scrofa
# Procedure, shortened: (§1)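 Pig blood spun 1000g 10 min for platelet-rich plasma, then 1500g 10 min for platelet-poor plasma; platelets adjusted to 2×10^8/ml with autologous PPP. Test agent in NS (final 100 to 0.001 μM) added to 0.5 ml plasma, then inducer in NS: PAF 0.1 μM, ADP 10 μM, AA 350 μM or thrombin 0.1 U/ml (final). Optical aggregometry, 37 °C, 5 min, six tubes.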
# [2] = Antiplatelet aggregatory activity in pig […] assessed as inhibition of arachidonic acid-induced platelet aggregation; conditions: Sus scrofa; procedure, shortened: as §1
# [3] = Antiplatelet aggregatory activity in pig […] assessed as inhibition of platelet-activating factor-induced platelet aggregation; conditions: Sus scrofa; procedure, shortened: as §1
# [4] = Antiplatelet aggregatory activity in pig […] assessed as inhibition of thrombin-induced platelet aggregation; conditions: Sus scrofa; procedure, shortened: as §1
# Rattus norvegicus [5] = experiment: Antithrombotic activity in Wistar rat assessed as reduction of wet thrombus weight at 5 umol/kg, iv after 15 mins
# Procedure, shortened: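 Male Wistar rats, 250-300 g, given agent dissolved in NS (kept on ice) intravenously; Aspirin 15 μmol/kg as reference, NS as vehicle. Pentobarbital sodium 80.0 mg/kg i.p. Arteriovenous shunt from right carotid artery to left jugular vein via polyethylene tube containing a thread; blood flowed 15 min; wet thrombus weighed, n = 12, mean ± SD.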
# Rattus norvegicus [6] = organism: Rattus norvegicus; experiment: Ratio of compound antithrombotic potency to aspirin antithrombotic potency in Wistar rat assessed as reduction of wet thrombus weight
# Rattus norvegicus [7] = experiment: Antithrombotic activity in Wistar rat assessed as reduction of wet thrombus weight at 5 umol/kg, po after 15 mins
# Procedure, shortened: (§2)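 Oral dosing of male Wistar rats at 5, 1 or 0.2 μmol/kg in NS, or NS (0.6 ml) alone. Pentobarbital sodium 80.0 mg/kg ip; 30 min later vessels exposed. Weighed 6-cm thread in heparin-filled (50 IU/ml in NS) polyethylene tube linking carotid artery to jugular vein; 15 min flow; wet thrombus weight recorded, n = 12.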
# Rattus norvegicus [8] = experiment: Antithrombotic activity in Wistar rat assessed as reduction of wet thrombus weight at 1 umol/kg, po after 15 mins; procedure, shortened: as §2
# Rattus norvegicus [9] = experiment: Antithrombotic activity in Wistar rat assessed as reduction of wet thrombus weight at 0.2 umol/kg, po after 15 mins; procedure, shortened: as §2
smiles,measurement,setting,value
N=C(N)NCCC[C@H](NC(=O)[C@@H]1Cc2ccccc2CN1)C(=O)O (H-[Tic]-Arg-OH),IC50,[1],124 nM
same,IC50,[2],361 nM
same,IC50,[3],1340 nM
same,IC50,[4],496 nM
same,Activity,Rattus norvegicus [5],18.73 mg
same,Ratio,Rattus norvegicus [6],>30
same,Activity,Rattus norvegicus [7],19.01 mg
same,Activity,Rattus norvegicus [8],24.38 mg
same,Activity,Rattus norvegicus [9],29.11 mg
